The experiment concerns the target Mitogen-activated protein kinase 10 (Rattus norvegicus, UniProt P49187). As to the kind of experiment: Inhibition of rat c-Jun N-terminal kinase 3. Put shortly:
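GST-JNK3 was preactivated overnight at room temperature with GST-JNKK2 and ATP-γ-S, then dialysed. The enzyme (0.5 µg) was incubated with biotinylated GST-c-Jun (1 µg) and 2 µM ³³P-γ-ATP in 50 mM Tris-HCl pH 8.0, 10 mM MgCl₂, 1 mM DTT and 100 µM NaVO₄ for 120 min at room temperature. Reaction stopped with EDTA; phosphorylation detected by streptavidin SPA beads and scintillation counting. Values from triplicates.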
Mitogen-activated protein kinase 10, sequence (P49187 whole entry): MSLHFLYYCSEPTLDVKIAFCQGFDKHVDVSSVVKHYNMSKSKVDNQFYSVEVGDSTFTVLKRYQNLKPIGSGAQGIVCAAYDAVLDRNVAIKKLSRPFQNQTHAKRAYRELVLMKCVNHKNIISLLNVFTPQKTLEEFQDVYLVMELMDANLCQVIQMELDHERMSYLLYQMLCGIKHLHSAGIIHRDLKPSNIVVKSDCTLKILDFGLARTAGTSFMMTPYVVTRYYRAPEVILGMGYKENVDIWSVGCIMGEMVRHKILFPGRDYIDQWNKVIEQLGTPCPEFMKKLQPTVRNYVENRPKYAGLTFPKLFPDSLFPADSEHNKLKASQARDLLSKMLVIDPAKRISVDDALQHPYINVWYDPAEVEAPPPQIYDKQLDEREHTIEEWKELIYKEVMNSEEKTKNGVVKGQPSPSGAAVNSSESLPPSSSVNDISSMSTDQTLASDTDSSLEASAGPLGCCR
Regarding `N#CC(c1ccnc(NCCc2c[nH]cn2)n1)c1nc2ccccc2s1` (stereo not drawn), the IC50 amounted to 0.08 µM.
The value for `Cc1cc(C(C#N)c2nc3ccccc3s2)nc(Cl)n1` (stereo not drawn) [(2Z)-1,3-benzothiazol-2(3H)-ylidene(2-chloro-6-methylpyrimidin-4-yl)acetonitrile] was over 5 µM; that for `N#CC(c1ccnc(Cl)n1)c1nc2ccccc2s1` (stereo not drawn) [(2Z)-1,3-benzothiazol-2(3H)-ylidene(2-chloropyrimidin-4-yl)acetonitrile] was 0.25 µM.
The value for `N#CC(c1cccc(Cl)n1)c1nc2ccccc2s1` (stereo not drawn) [(2Z)-1,3-benzothiazol-2(3H)-ylidene(6-chloropyridin-2-yl)acetonitrile] was over 5 µM; that for `N#CC(c1ccncn1)c1nc2ccccc2s1` (stereo not drawn) [(2Z)-1,3-benzothiazol-2(3H)-ylidene(pyrimidin-4-yl)acetonitrile] was over 5 µM; that for `N#CC(c1nc2ccccc2[nH]1)c1nc(Cl)ncc1Br` (stereo not drawn) [(5-Bromo-2-chloro-pyrimidin-4-yl)-(1,3-dihydro-benzoimidazol-2-ylidene)-acetonitrile] was over 5 µM.
The value for `CCOC(=O)C(c1ccnc(Cl)n1)c1nc2ccccc2s1` (stereo not drawn) [[3H-Benzothiazol-(2Z)-ylidene]-(2-chloro-pyrimidin-4-yl)-acetic acid ethyl ester] was over 5 µM; that for `CCCN(CCC)c1nccc(C(C#N)c2nc3ccccc3s2)n1` (stereo not drawn) [[3H-Benzothiazol-(2Z)-ylidene]-(2-dipropylamino-pyrimidin-4-yl)-acetonitrile] was over 5 µM; that for `N#CC(c1ccnc(NCCc2ccccc2)n1)c1nc2ccccc2s1` (stereo not drawn) [[3H-Benzothiazol-(2Z)-ylidene]-(2-phenethylamino-pyrimidin-4-yl)-acetonitrile] was over 5 µM.
Regarding `CCCNc1nccc(C(C#N)c2nc3ccccc3s2)n1` (stereo not drawn) [[3H-Benzothiazol-(2Z)-ylidene]-(2-propylamino-pyrimidin-4-yl)-acetonitrile], the IC50 was over 5 µM.
The value for `Cc1ccc(CCNc2nccc(C(C#N)c3nc4ccccc4s3)n2)cc1` (stereo not drawn) [[3H-Benzothiazol-(2Z)-ylidene]-[2-(2-p-tolyl-ethylamino)-pyrimidin-4-yl]-acetonitrile] was over 5 µM; that for `N#CC(c1ccnc(NCCc2ccccn2)n1)c1nc2ccccc2s1` (stereo not drawn) [[3H-Benzothiazol-(2Z)-ylidene]-[2-(2-pyridin-2-yl-ethylamino)-pyrimidin-4-yl]-acetonitrile] was 0.25 µM.
As to `N#CC(c1ccnc(NCCc2ccc(Cl)c(Cl)c2)n1)c1nc2ccccc2s1` (stereo not drawn) [[3H-Benzothiazol-(2Z)-ylidene]-{2-[2-(3,4-dichloro-phenyl)-ethylamino]-pyrimidin-4-yl}-acetonitrile], the IC50 was over 5 µM.
The value for `N#CC(c1ccnc(NCCc2cccc(Cl)c2)n1)c1nc2ccccc2s1` (stereo not drawn) [[3H-Benzothiazol-(2Z)-ylidene]-{2-[2-(3-chloro-phenyl)-ethylamino]-pyrimidin-4-yl}-acetonitrile] was over 5 µM; that for `N#CC(c1ccnc(NCCc2ccc(Br)cc2)n1)c1nc2ccccc2s1` (stereo not drawn) [[3H-Benzothiazol-(2Z)-ylidene]-{2-[2-(4-bromo-phenyl)-ethylamino]-pyrimidin-4-yl}-acetonitrile] was over 5 µM.
The value for `N#CC(c1ccnc(NCCc2ccc(F)cc2)n1)c1nc2ccccc2s1` (stereo not drawn) [[3H-Benzothiazol-(2Z)-ylidene]-{2-[2-(4-fluoro-phenyl)-ethylamino]-pyrimidin-4-yl}-acetonitrile] was over 5 µM; that for `N#CC(c1ccnc(NCc2nnn[nH]2)n1)c1nc2ccccc2s1` (stereo not drawn) [[3H-Benzothiazol-(2Z)-ylidene]-{2-[(1H-tetrazol-5-ylmethyl)-amino]-pyrimidin-4-yl}-acetonitrile] was over 5 µM.
For `N#CC(c1ccnc(NCCc2ccc(N)cc2)n1)c1nc2ccccc2s1` (stereo not drawn) [{2-[2-(4-Amino-phenyl)-ethylamino]-pyrimidin-4-yl}-[3H-benzothiazol-(2Z)-ylidene]-acetonitrile], half-maximal inhibition (IC50) was put at 0.08 µM.

One may read the IC50 as the concentration at which inhibition is half-maximal. High values mean weaker potency, low ones greater potency.

(Values after BindingDB's records for doi:10.1021/jm0310986 (Serono Pharmaceutical Research Institute, 2005).)
